MT1-MMP txn act: MT1-MMP promoter reporter activation – cell-based, luciferase luminescence, primary screen | HT1080 MT1-MMP promoter luciferase reporter, overnight; active compounds read high | 86,000 tested, 0.16% active | activation factor at 10 µM | AID 750, 2007;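 active = activation factor of at least 2 for MT1-MMP transcription at 10 µM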
Pyk2 oligo antag: antagonists of Pyk2 self-association, primary screen, Q293 cells, FERM NanoBiT luminescence, HTS | Protein-tyrosine kinase 2-beta (Homo sapiens), Q14289 | active compounds read low | z-score (the deposit names both 25 µM and 10 µM) | 99,000 tested, 0.83% active | AID 1347419, 2020;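 active = Z-score of -3 or lower, scaled per plate to the spread of control and sample wells; inactive = z-score above -3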;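 also: negative z-score means lost luminescence so less FERM oligomerization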
Target sequence (Q14289 whole entry, looked up): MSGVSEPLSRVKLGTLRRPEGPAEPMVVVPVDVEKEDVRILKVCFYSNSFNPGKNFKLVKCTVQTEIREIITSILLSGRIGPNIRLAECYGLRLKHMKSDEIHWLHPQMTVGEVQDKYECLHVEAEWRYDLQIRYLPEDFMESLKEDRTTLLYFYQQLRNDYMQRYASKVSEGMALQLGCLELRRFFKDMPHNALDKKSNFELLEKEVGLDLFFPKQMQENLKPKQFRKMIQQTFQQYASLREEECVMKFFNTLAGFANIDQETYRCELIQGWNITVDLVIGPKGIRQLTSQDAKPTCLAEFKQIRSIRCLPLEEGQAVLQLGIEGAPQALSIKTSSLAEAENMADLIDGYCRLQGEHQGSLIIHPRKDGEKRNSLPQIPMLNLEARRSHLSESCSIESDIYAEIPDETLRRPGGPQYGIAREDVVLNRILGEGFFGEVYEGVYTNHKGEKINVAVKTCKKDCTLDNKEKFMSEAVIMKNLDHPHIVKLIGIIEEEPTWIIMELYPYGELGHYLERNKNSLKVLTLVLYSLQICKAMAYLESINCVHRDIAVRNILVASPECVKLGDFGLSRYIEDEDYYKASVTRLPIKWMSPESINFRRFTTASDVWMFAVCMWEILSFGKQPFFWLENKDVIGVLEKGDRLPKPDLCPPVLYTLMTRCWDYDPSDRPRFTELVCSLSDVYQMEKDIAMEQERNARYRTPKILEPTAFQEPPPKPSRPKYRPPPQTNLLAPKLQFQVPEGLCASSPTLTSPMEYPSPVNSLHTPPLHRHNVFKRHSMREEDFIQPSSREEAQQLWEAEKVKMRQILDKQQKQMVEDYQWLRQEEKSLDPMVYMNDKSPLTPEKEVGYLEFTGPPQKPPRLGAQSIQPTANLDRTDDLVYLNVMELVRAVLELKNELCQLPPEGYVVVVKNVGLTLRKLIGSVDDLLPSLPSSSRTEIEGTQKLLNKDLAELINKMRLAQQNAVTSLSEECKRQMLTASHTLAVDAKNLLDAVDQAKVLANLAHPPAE
HUVEC prolif 384: inhibitors of HUVEC proliferation, primary screen, cell-based, 384-well; CellTiter-Glo luminescence, 72 h; active compounds read low; viability, % at 10 µM (by protocol); 86,000 tested, 1.1% active;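 active = viability at or below 30%; inactive = viability above 30%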;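 also: 100% = median luminescence of DMSO-only cell control wells on each plate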
H69AR growth 86K: proliferation blockers of H69AR lung cancer cells, primary screen, cell-based, human, 86K library; H69AR lung tumor viability, ATP luminescence, 72 h; active compounds read low; viability, % at 10 µM; 85,000 tested, 6% active; AID 598, 2007;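 active = viability at or below 40%; inactive = viability above 40%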;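 also: multidrug resistant small cell line overexpressing MRP-1 efflux transporter; 100% = mean luminescence of untreated control wells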
Jurkat viability: cytotoxicity toward Jurkat T cells, primary screen, cytotoxicity control, cell-based, Jurkat E6.1, 60K MLSMR library. Jurkat E6.1 viability, ATP luminescence, 48 h. inhibition, % at 4 µM. 56,000 tested, 1.2% active;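 active = inhibition above the mean inhibition of all tested compounds plus 3 SD, cut at about 28% in these data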
Lung fibro prol: antiproliferative effect on LL 47 fibroblasts – human, LL 47 cells, CellTiter-Glo luminescence, primary screen | LL 47 human lung fibroblast viability, ATP luminescence; active compounds read low | viability, % at 10 µM | 85,000 tested, 1.1% active | AID 719, 2007;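 active = viability at or below 50% in the single dose screen; inactive = viability above 50%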;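 also: compound exposure lasted 72 h before the ATP readout; 100% = median luminescence of untreated cell-only wells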
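Signal: luminescent ATP detection, CellTiter-Glo; assay system: LL 47 human lung fibroblasts; input: 1,150 cells/well; incubation: overnight cell rest, 72 h compound treatment at 37 °C; measure: % viability versus median cells-only luminescence; medium: IMEM growth medium with 15% fetal bovine serum; dosing: compound addition at 0.1% DMSO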
* hit, by the source's call; nt = no result given. Most compounds without a hit are left out; they make up all but 5.9% or so of the library.

SMILES	MT1-MMP txn act	Pyk2 oligo antag	HUVEC prolif 384	H69AR growth 86K	Jurkat viability	Lung fibro prol
Cc1cccc2c1N(CCCOc1ccc(C(C)(C)C)cc1)C(=O)C2=O	nt	nt	1.6*	0.8*	nt	90.6
O=C(c1ccccc1Oc1ccccc1)N1CCN(c2ccccc2)CC1	1.1	0.72	99.0	87.7	4.9	99.6
CCCc1nn(C(=O)c2ccccc2)c2c1C(=O)CC(C)(C)C2	1.1	-0.74	93.4	91.1	nt	101.2
C=CCn1c(=O)c2c3c(sc2n2c(Nc4ccc(C(=O)OCC)cc4)nnc12)CCCC3	1.1	-0.17	86.1	38.7*	nt	103.7
O=C(CN1C(=O)CCC1=O)Nc1ccc(Br)cc1	1	-0.07	88.1	39.5*	-1.4	102.1
CCN(CC)CCCN(C(=O)c1cccs1)c1nc(-c2ccc(OC)cc2)cs1	1.1	1.05	14.9*	29.2*	-1.0	69.2
Cc1ccc(C(=O)Nc2ncc(Cc3ccc(F)cc3)s2)o1	1.6	-0.81	29.5*	88.9	-0.2	92.4
CCOC(=O)C1=C(C)N(CCCC(=O)O)C(=O)NC1c1ccccc1OC(=O)c1ccc(I)cc1 (centres undefined)	1.1	nt	nt	nt	nt	nt
COC(=O)c1ccc(C(NC(=O)OCc2ccccc2)/C(C)=C/[C@@H](C)C(=O)NCCN2CCOCC2)cc1 (some centres undefined)	1	nt	nt	nt	nt	nt
CCCCOC(=O)Cn1c2ccc(OC)cc2c2nc3ccccc3nc21	1	0.16	68.1	28.4*	nt	70.8
CCCCCC/C(=N\NS(C)(=O)=O)c1ccccc1	1.2	-0.12	94.7	97.2	nt	103.0
CC(C)n1c(-c2ccco2)csc1=Nc1cccnc1	1	-0.4	80.4	66.5	12.2	101.9
c1ccc(Cn2nnnc2C(c2ccccc2)N2CCN(c3nc4ccccc4s3)CC2)cc1 (centres undefined)	0.9	-4.06*	120.7	79.7	0.5	94.8
COC(=O)C1=C(C)N(c2ccc(S(N)(=O)=O)cc2)C(=O)C1	1.1	0.7	nt	nt	nt	nt
CC(Nc1ccc(Br)cn1)c1cc(Cl)ccc1O (centres undefined)	1.1	-3.54*	65.3	53.5	0.8	79.5
CC(=O)N(Cc1ccc(F)cc1)C1=C(NCCc2ccccc2)C(=O)c2ccccc2C1=O	nt	-3.18*	4.3*	1.2*	nt	1.8*
COc1ccc(OC)c(NS(=O)(=O)c2ccc(NC(=O)C3COc4ccccc4O3)cc2)c1 (centres undefined)	nt	-0.29	86.8	75.2	nt	98.2
CCNC(=O)NC(=O)C(C)Sc1nc2ccccc2n1CC(C)C (centres undefined)	1.2	-0.29	106.9	91.7	nt	100.7
CCCn1c2ccccc2c2nnc(SC(CC)C(=O)Nc3cc(C)on3)nc21 (centres undefined)	1	-2.63	106.4	31.8*	nt	109.6
CC(Oc1ccccc1F)C(=O)Nc1ccc2ccccc2c1 (centres undefined)	2*	0.58	80.0	96.5	nt	86.0
Clc1ccccc1-c1ccc(CN2CCN(c3ccccc3)CC2)o1	1.1	-1.33	112.2	93.3	nt	98.3
CCc1ccc(NC(=O)C2(c3ccccc3)CC2(Cl)Cl)cc1 (centres undefined)	nt	-3.07*	nt	nt	nt	nt
CCCn1nnc(NC(=O)c2cccc(OCc3ccccc3)c2)n1	1.1	-0.63	85.4	66.4	nt	88.7
CC(C)(C)OC(=O)N1CCN(c2ccc(CNC(=O)c3ccc(Cl)cc3)cc2)CC1	nt	-0.96	nt	nt	nt	nt
CCn1c(SC(C)C(=O)O)nc2sc3c(c2c1=O)CCC3 (centres undefined)	0.9	-0.63	97.2	77.6	nt	105.6
SMILES	MT1-MMP txn act	Pyk2 oligo antag	HUVEC prolif 384	H69AR growth 86K	Jurkat viability	Lung fibro prol
CCOC(=O)c1c(NC(=O)CSc2nnnn2CC)sc(C)c1C	1.2	-0.91	101.9	30.6*	-0.7	84.1
O=C(COC(=O)c1cccc(NC(=O)c2ccco2)c1)c1ccc(Br)cc1	1.5	-1.96	79.9	91.2	2.1	96.2
CCN(CC)c1cc(CS(=O)c2ccccc2)nc(-c2ccccc2)n1 (centres undefined)	nt	-0.85	nt	nt	nt	nt
Cc1nc([N+](=O)[O-])c(Sc2nc3ccccc3n2C)n1Cc1ccccc1	nt	-0.43	nt	nt	nt	nt
Cc1cccc(Cn2nnc3c2C(=O)c2ccccc2C3=O)c1	1.1	-1.03	3.4*	13.5*	nt	69.9
COc1cc(/C=N/NC(=Nc2ccc(C)cc2)c2nc3ccccc3s2)ccc1O	1.3	-1.91	88.2	35.3*	nt	82.1
CN(C)c1ccc(C2C=C(c3ccc(Cl)cc3OC(F)F)Nc3ncnn32)cc1 (centres undefined)	1.1	-1.35	57.3	14.4*	60.1*	83.0
COc1ccc(N(CC(=O)Nc2ccc(S(=O)(=O)N3CCCCC3)cc2)S(C)(=O)=O)cc1OC	1	-1.49	82.9	86.1	nt	87.2
COc1cccc(Nc2nc(N)nc(-c3oc4ccccc4c3C)n2)c1	1.2	-1.27	38.3	17.4*	nt	64.7
C=CCNc1nc(-c2ccc(OC)cc2OC)cs1	2*	0.98	87.3	90.2	-5.5	76.2
O=C(CSc1nnc2c(n1)[nH]c1ccccc12)Nc1ccc2c(c1)OCO2	nt	0.65	nt	nt	nt	nt
Cc1c(Br)c([N+](=O)[O-])nn1C(C)C(=O)NCc1ccco1 (centres undefined)	nt	0.48	nt	nt	nt	nt
Cc1ccc(NC(=O)C2(c3ccccc3)CC2(Cl)Cl)cc1C (centres undefined)	nt	-3.23*	nt	nt	nt	nt
Cc1cccc2nc(=S)n(C(=O)c3ccco3)n12	2.1*	0.79	84.3	58.8	1.5	92.1
COC(=O)c1cc(NC(=O)c2ccc(Cn3cc(Cl)cn3)o2)cc(C(=O)OC)c1	1.3	-2.57	32.4	2.7*	10.4	6.8*
N#CC1=C(SCC(=O)Nc2nccs2)NC(=O)CC1c1ccccc1 (centres undefined)	nt	0.08	nt	nt	nt	nt
Cc1ccccc1NC(=S)NCCc1ccccn1	nt	1.31	nt	nt	nt	nt
CC(=O)c1cc2c(cc1NS(=O)(=O)c1ccccc1)OCO2	1.2	-0.14	80.5	81.8	nt	84.4
Cc1noc(C)c1S(=O)(=O)N(CC(=O)N1CCn2c1nc1ccccc12)c1ccc(C(C)C)cc1	1.3	nt	79.4	94.1	-3.4	88.8
CCc1ccccc1NC(=O)c1ccc(CN2CCC(Cc3ccccc3)CC2)cc1	nt	0.15	nt	nt	nt	nt
CCCc1nn(-c2cc(Cl)ccc2OC)c2c1C(=O)CC(C)(C)C2	nt	nt	85.2	21.8*	nt	80.0
COc1cc(CNCCc2c[nH]c3ccccc23)ccc1OCc1ccc(F)cc1	nt	0.44	nt	nt	nt	nt
c1cc2c3c(cccc3c1)C(N1CCN(C3=Nc4cccc5cccc3c45)CC1)=N2	nt	nt	84.7	7.7*	nt	91.5
COc1ccc(C)cc1NC(=O)CN1CCN(S(=O)(=O)c2ccc(Br)cc2)CC1	1	-0.92	nt	nt	-1.3	nt
COc1ccc2c(c1)CCc1c(C(=O)NCCCn3ccnc3)noc1-2	1.3	-0.57	92.8	1.5*	-3.6	107.5

Source: PubChem
